Tests used:
O-acyltransferase [1] = target: T1, O-acyltransferase (Oryctolagus cuniculus, UniProt G1SFD9); assay: In vitro inhibition of acyl coenzyme A:cholesterol acyltransferase, in intestinal microsomes isolated from cholesterol-fed rabbits; parameters: species or system Intestine
Procedure, shortened: (§1)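 Rabbit intestinal mucosa scraped, washed, homogenized in phosphate/KCl/EDTA/sucrose buffer; microsomes pelleted at 100000g and stored at -70 °C. Microsomes (0.3 mg protein) with BSA (0.5 mg) and inhibitor in DMSO/Tween-20 preincubated 5 min at 37 °C. [1-14C]oleoyl-CoA (10 nmol, 0.05 μCi) then added for 5 min. Cholesteryl oleate extracted, separated by TLC and counted by scintillation. Four dilutions per compound, in triplicate.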

Rattus norvegicus [2] = organism: Rattus norvegicus; assay: Percent change in total cholesterol (TC) in cholic acid (0.3%) -cholesterol (1.5%) -peanut oil(5.5%) -fed rats.; type: functional
Procedure, shortened: (§2)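 Rats fed ad libitum for 1 week on a diet with peanut oil (5.5%), cholesterol (1.5%) and cholic acid (0.3%), with compound mixed in at 0.05% of the diet. Sacrificed in the fed state. Plasma total and/or HDL cholesterol measured as percent change versus cholesterol-fed controls. Significance by ANOVA followed by Fisher's multiple range test, p < 0.05.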

Rattus norvegicus [3] = organism: Rattus norvegicus; assay: Percent change in high density lipoprotein (HDL-cholesterol in cholesterol-fed rats.; type: functional; procedure, shortened: as §2
O-acyltransferase [4] = target: T1, O-acyltransferase; assay: Tested in vitro to inhibit Acyl coenzyme A:cholesterol acyltransferase in intestinal microsomes isolated from cholesterol-fed rabbits.; parameters: species or system Intestine; procedure, shortened: as §1

T1 sequence (G1SFD9 1-524): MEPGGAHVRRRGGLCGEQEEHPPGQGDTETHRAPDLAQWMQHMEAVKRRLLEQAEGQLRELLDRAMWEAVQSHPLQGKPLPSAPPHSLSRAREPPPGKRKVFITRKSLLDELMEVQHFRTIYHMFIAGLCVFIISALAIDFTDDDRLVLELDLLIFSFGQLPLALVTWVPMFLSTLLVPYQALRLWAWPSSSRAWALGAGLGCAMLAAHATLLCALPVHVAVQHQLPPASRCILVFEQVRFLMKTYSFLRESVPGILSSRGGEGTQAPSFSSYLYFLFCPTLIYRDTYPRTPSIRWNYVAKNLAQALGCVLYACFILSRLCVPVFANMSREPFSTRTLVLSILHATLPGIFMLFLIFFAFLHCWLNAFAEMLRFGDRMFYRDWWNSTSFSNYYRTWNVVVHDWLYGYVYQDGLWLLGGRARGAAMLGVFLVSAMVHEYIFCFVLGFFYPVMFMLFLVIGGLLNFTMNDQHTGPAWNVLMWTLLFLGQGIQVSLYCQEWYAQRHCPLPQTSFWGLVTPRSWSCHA

| SMILES | IC50 (O-acyltransferase [1]) [nM] | IC50 (O-acyltransferase [4]) [nM] | Change (Rattus norvegicus [2]) [%] | Change (Rattus norvegicus [3]) [%] |
| --- | --- | --- | --- | --- |
| CCCCCCCC/C=C/CCCCCCCC(=O)Nc1c(C)cccc1OC | 20 |  | -30 |  |
| CCCCCCCCCCCCC(C)C(=O)Nc1c(OC)cc(OC)cc1OC (configuration not stated) |  |  | -39 |  |
| CCCCCCCC/C=C/CCCCCCCC(=O)Nc1cc(Cl)c(OC)cc1OC | 520 |  | -7 |  |
| CCCCCCCC/C=C/CCCCCCCC(=O)Nc1cccc(C(=O)OC)c1C | > 5000 |  |  |  |
| CCCCCCCC/C=C/CCCCCCCC(=O)Nc1cccc(C)c1[N+](=O)[O-] | 12000 |  |  |  |
| CCCCCCCC/C=C/CCCCCCCC(=O)Nc1ccccc1-c1ccccc1 | 910 |  |  |  |
| CCCCCCCC/C=C/CCCCCCCC(=O)Nc1c(C)cccc1C(C)C | 23 |  | -45 |  |
| CCCCCCCC/C=C/CCCCCCCC(=O)Nc1c(C(C)C)cccc1C(C)C | 7 |  | -21 |  |
| CCCCCCCC/C=C/CCCCCCCC(=O)Nc1ccccc1C(=O)c1ccccc1 | > 10000 |  |  |  |
| CCCCCCCC/C=C/CCCCCCCC(=O)Nc1ccccc1Cl | 75000 |  |  |  |
| CCCCCCCC/C=C/CCCCCCCC(=O)Nc1ccc(CC(=O)OCC)c(C)c1 | 3000 |  | -10 |  |
| CCCCCCCC/C=C/CCCCCCCC(=O)Nc1cc(C(=O)OC)ccc1OC | 430 |  |  |  |
| CCCCCCCC/C=C/CCCCCCCC(=O)Nc1cc(OC)c(OC)cc1OC | 1100 |  |  |  |
| CCCCCCCC/C=C/CCCCCCCC(=O)Nc1cccc2c1CCCC2 | 350 |  |  |  |
| CCCCCCCC/C=C/CCCCCCCC(=O)Nc1c(CC)cccc1CC | 17 |  | -51 |  |
| CCCCCCCC/C=C/CCCCCCCC(=O)Nc1ccccc1C(C)C | 600 |  |  |  |
| CCCCCCCC/C=C/CCCCCCCC(=O)Nc1ccc(F)cc1F | 32000 |  | -19 |  |
| CCCCCCCC/C=C/CCCCCCCC(=O)Nc1cc(C(=O)OC)c(C)cc1C | 60 |  | -41 |  |
| CCCCCCCC/C=C/CCCCCCCC(=O)Nc1c(C)cccc1OCC | 15 |  | -45 |  |
| CCCCCCCC/C=C/CCCCCCCC(=O)Nc1ccccc1CC | 1200 |  |  |  |
| CCCCCCCC/C=C/CCCCCCCC(=O)Nc1ccc(OC)c(OC)c1 |  | 4500 |  |  |
| CCCCCCCC/C=C/CCCCCCCC(=O)Nc1c(Cl)cc(Cl)cc1Cl | 30 |  | -44 |  |
| CCCCCCCC/C=C/CCCCCCCC(=O)Nc1ccc(C)cc1C(=O)OC | 9200 |  |  |  |
| CCCCCCCC/C=C/CCCCCCCC(=O)Nc1c(F)cc(F)cc1F |  | 6300 | 2 |  |
| CCCCCCCC/C=C/CCCCCCCC(=O)Nc1ccccc1OC | 8000 |  |  |  |
| CCCCCCCC/C=C/CCCCCCCC(=O)Nc1c(C)cc(C)cc1C | 700 |  | -27 |  |
| CCCCCCCC/C=C/CCCCCCCC(=O)Nc1cc(C(=O)OC)c(OC)cc1OC | 1100 |  |  |  |
| CCCCCCCC/C=C/CCCCCCCC(=O)Nc1ccc(OC)cc1OC | 3000 |  |  |  |
| CCCCCCCC/C=C\CCCCCCCC(=O)Nc1c(C)cccc1C |  | 43 | -38 |  |
| CCCCCCCCCCC(C)(C)C(=O)Nc1c(OC)cc(OC)cc1OC [CL-976] |  |  |  | 94 |

Continued, in another order:

| IC50 (O-acyltransferase [1]) [nM] | IC50 (O-acyltransferase [4]) [nM] | SMILES | Change (Rattus norvegicus [2]) [%] | Change (Rattus norvegicus [3]) [%] |
| --- | --- | --- | --- | --- |
| 180 |  | CCCCCCCC(C)(C)C(=O)Nc1c(OC)cc(OC)cc1OC | -13 | 2 |
| 140 |  | CCCCCCCCCCC(C)(C)C(=O)Nc1c(OC)cc(OC)cc1OCCCCCCC |  |  |
| 210 |  | CCCCCCCCCCC(C)(C)C(=O)Nc1c(C(C)C)cccc1C(C)C |  |  |
| 180 |  | CCCCCCCCCCC(C)(C)C(=O)Nc1c(C)cccc1OCC |  |  |
| 194 |  | CCCCCCCCCCC(C)(C)C(=O)Nc1c(C)cc(C)cc1C |  |  |
| 52 |  | CCCCCCCCCCCCC(CC)C(=O)Nc1c(OC)cc(OC)cc1OC (configuration not stated) | -11 |  |
| 63 |  | CCCCCCCCCCCCC(C)(C)C(=O)Nc1c(OC)cc(OC)cc1OC | -45 | 19 |
| 70 |  | CCCCCCCCCCC1(C(=O)Nc2c(OC)cc(OC)cc2OC)CCCCC1 | -43 |  |
| 410 |  | CCCCCCCCCCC(C)(C)C(=O)Nc1c(C)cc(Br)cc1C |  |  |
| 260 |  | CCCCCCCCCCC(C)(C)C(=O)Nc1c(F)cc(F)cc1F |  |  |
| 49 |  | CCCCCCCCCCCCCCC1(C(=O)Nc2c(OC)cc(OC)cc2OC)CC1 | -43 | 16 |
| 390 |  | CCCCCCCCCCC(C)(C)C(=O)Nc1c(CC)cccc1CC |  |  |
| > 1000 |  | CCCCCCCCCCC(C)(C)C(=O)Nc1c(OC)cc(OC)cc1OCC(=O)O |  |  |
|  | 59 | CCCCCCCCCC(C)(C)C(=O)Nc1c(OC)cc(OC)cc1OC | -53 | 86 |
|  | 51 | CCCCCCCC/C=C/CCCCCCCC(=O)Nc1c(OC)cc(OC)cc1OC | -38 |  |
| 44 |  | CCCCCCCCCCCCCCC(C)(C)C(=O)Nc1c(OC)cc(OC)cc1OC | -55 | 26 |
| 59 |  | CCCCCCCCC(C)(C)C(=O)Nc1c(OC)cc(OC)cc1OC | -43 | 53 |
|  | 90 | CCCCCCCCCCC(C)C(=O)Nc1c(OC)cc(OC)cc1OC (configuration not stated) |  |  |
| 54 |  | CCCCCCCCCCCCCCCC(=O)Nc1c(OC)cc(OC)cc1OC | -38 |  |
| 130 |  | CCCCCCCCCCC(C)(C)C(=O)Nc1cc(C(=O)OC)ccc1OC |  |  |
| 36 |  | CCCCCCCC/C=C/CCCCCCC(C)C(=O)Nc1c(OC)cc(OC)cc1OC (configuration not stated) | -40 |  |
| 31 |  | CCCCCCCCCCCCCCC(C)C(=O)Nc1c(OC)cc(OC)cc1OC (configuration not stated) |  |  |

| IC50 (O-acyltransferase [1]) [nM] | IC50 (O-acyltransferase [4]) [nM] | SMILES | Change (Rattus norvegicus [2]) [%] | Change (Rattus norvegicus [3]) [%] |
| --- | --- | --- | --- | --- |
| 87 |  | CCCCCCCCCCCCCCCCC(C)(C)C(=O)Nc1c(OC)cc(OC)cc1OC | -34 | 13 |
| 52 |  | CCCCCCCCCCCCCCCCCC(=O)Nc1c(OC)cc(OC)cc1OC | -11 | 31 |
| 680 |  | CCCCCCCCCCC(C)(C)C(=O)Nc1ccc(C)cc1C |  |  |
| 190 |  | CCCCCCCCCCCCCC(=O)Nc1c(OC)cc(OC)cc1OC | -44 |  |
| 1300 |  | CCCCCCCCCCC(C)(C)C(=O)Nc1c(C)cccc1C |  |  |
| 93 |  | CCCCCCCCCCC1(C(=O)Nc2c(OC)cc(OC)cc2OC)CCCCCC1 | -42 | 9 |
| 58 |  | CCCCCCCCCCCCC1(C(=O)Nc2c(OC)cc(OC)cc2OC)CC1 | -40 | 27 |
| 1660 |  | CCCCCCCCCCC(C)(C)C(=O)Nc1ccc(C)c(C)c1 |  |  |
|  | 73 | CCCCCCCCCCC(CC)C(=O)Nc1c(OC)cc(OC)cc1OC (configuration not stated) |  |  |
| 150 |  | CCCCCCCC/C=C/CCCCCCCC(=O)Nc1c(O)cc(OC)cc1OC |  |  |
| 590 |  | CCCCCCCCCCC(C)(C)C(=O)Nc1c(O)cc(OC)cc1OC |  |  |
| 97 |  | CCCCCCCCCCC(CC)(CC)C(=O)Nc1c(OC)cc(OC)cc1OC |  |  |
| 39 |  | CCCCCCCCCCC1(C(=O)Nc2c(OC)cc(OC)cc2OC)CCC1 | -57 | 73 |
| 2300 |  | CCCCCCCCCCC(C)(C)C(=O)Nc1c(OC)cc(OC)cc1OCC(=O)OC |  |  |
| 240 |  | CCCCCCCCCCC(C)(C)C(=O)Nc1c(C)cccc1C(C)C |  |  |
| 44 |  | CCCCCCCC/C=C/CCCCCCC(C)(C)C(=O)Nc1c(OC)cc(OC)cc1OC | -60 |  |
| 750 |  | CCCCCCCCCCC(C)(C)C(=O)Nc1c(C)cccc1Cl |  |  |
| 210 |  | CCCCCCCCCCC(C)(C)C(=O)Nc1c(C)cccc1OC |  |  |
| 200 |  | C=C(CCCCCCCCCC)C(=O)Nc1c(OC)cc(OC)cc1OC |  |  |
| 32 |  | CCCCCCCCCCC1(C(=O)Nc2c(OC)cc(OC)cc2OC)CCCC1 | -67 | 45 |
| 65 |  | CCCCCCCCCCCCCCC(=O)Nc1c(OC)cc(OC)cc1OC |  |  |
